According to ChEMBL document CHEMBL4414574, “Structure-Based Discovery and Development of a Series of Potent and Selective Bromodomain and Extra-Terminal Protein Inhibitors” (J Med Chem, 2019):
The source made the active and inactive calls. The rule behind the calls is not given here.

What was measured:
[1] = target: Histone acetyltransferase p300 (Homo sapiens) (UniProt Q09472); assay: Inhibition of EP300 (unknown origin) at 1 uM
Summary of the method: (§1)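 Bromodomain binding panel (32 bromodomains) screened at 1 μM; primary binding read-out reported as percent of control, lower values meaning stronger binding.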

[2] = Half life in ICR mouse at 10 mg/kg, po administered via gavage measured after 0.25 to 24 hrs by UPLC/MS analysis; assay type: ADME, organism-based; details: in vivo
Summary of the method: (§2)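 Male ICR mice dosed orally in 1% DMSO/0.5% HPMC vehicle; plasma or brain drug levels used to derive Tmax, Cmax, AUC0-t, AUC0-inf and T1/2.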

[3] = Half life in human liver microsomes at 1 uM preincubated for 5 mins followed by NADPH addition and measured after 5 to 30 mins by LC/MS/MS analysis; assay type: ADME, Microsome
[4] = Intrinsic clearance in mouse liver microsomes at 1 uM preincubated for 5 mins followed by NADPH addition and measured after 5 to 30 mins by LC/MS/MS analysis; assay type: ADME, Microsome; details: read-out: CLH
Summary of the method: (§3)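 Liver microsomes (0.5 mg/mL) preincubated 5 min at 37 °C with 1 μM compound in 0.1 M phosphate buffer pH 7.4 containing 1 mM EDTA and 5 mM MgCl2; started with 1 mM NADPH; sampled at 0, 5, 10 and 30 min; quenched with cold acetonitrile; parent remaining quantified by LC/MS/MS.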

CYP3A4 = CYP3A4 (Homo sapiens, UniProt P08684); assay: Reversible inhibition of CYP3A4 in human liver microsomes at 10 uM using midazolam or testosterone as substrate preincubated for 5 mins followed by NADPH addition and measured after 20 mins relative to control; assay type: ADME; details: probe midazolam or testosterone
Summary of the method: (§4)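 Human liver microsomes 0.2 mg/mL, 100 mM phosphate pH 7.4, 10 μM test compound, probe cocktail (10 μM midazolam, 100 μM testosterone, 10 μM dextromethorphan, 20 μM diclofenac, 100 μM phenacetin, 100 μM mephenytoin); organic solvent <1%; 5 min preincubation at 37 °C, started with NADPH-generating system, 20 min reaction; metabolite formation expressed relative to PBS control.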

[5] = target: T1, Bromodomain-containing protein 4 (Homo sapiens, UniProt O60885); assay: Inhibition of BRD4 bromodomain 2 (unknown origin)
[6] = Cmax in ICR mouse at 10 mg/kg, po administered via gavage measured after 0.25 to 24 hrs by UPLC/MS analysis; assay type: ADME, organism-based; design: dose 10 mg/kg, route oral; details: in vivo; summary of the method: as §2
Cytochrome P450 1A2 = target: T2, Cytochrome P450 1A2 (Homo sapiens, UniProt P05177); assay: Time-dependent inhibition of CYP1A2 in human liver microsomes at 10 uM using phenacetin as substrate preincubated up to 30 mins followed by NADPH generating system addition and measured after 10 mins; assay type: ADME
T2 sequence (P05177 whole entry): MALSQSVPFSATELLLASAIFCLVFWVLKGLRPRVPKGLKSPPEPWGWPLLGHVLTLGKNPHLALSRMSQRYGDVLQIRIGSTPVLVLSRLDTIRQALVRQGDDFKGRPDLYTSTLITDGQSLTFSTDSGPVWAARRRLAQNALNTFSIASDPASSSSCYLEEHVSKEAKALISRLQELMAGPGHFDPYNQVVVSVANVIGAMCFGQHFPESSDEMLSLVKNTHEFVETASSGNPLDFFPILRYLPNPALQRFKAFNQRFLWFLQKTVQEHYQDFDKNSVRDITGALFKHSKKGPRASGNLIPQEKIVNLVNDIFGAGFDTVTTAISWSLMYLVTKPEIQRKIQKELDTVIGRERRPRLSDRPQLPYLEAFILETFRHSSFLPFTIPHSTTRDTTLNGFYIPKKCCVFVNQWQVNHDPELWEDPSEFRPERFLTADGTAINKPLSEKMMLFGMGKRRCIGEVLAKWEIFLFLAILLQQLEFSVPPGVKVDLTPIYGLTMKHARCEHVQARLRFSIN
Summary of the method: (§5)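 Human liver microsomes 0.2 mg/mL, 100 mM phosphate pH 7.4, 10 μM test compound, preincubated 0, 5, 10 and 30 min at 37 °C; then NADPH plus probe cocktail (5 μM midazolam, 50 μM testosterone, 5 μM dextromethorphan, 10 μM diclofenac, 50 μM phenacetin, 50 μM S-(+)-mephenytoin) added; 10 min reaction; kobs in units of 10^-4/min.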

Cytochrome P450 3A4 = Cytochrome P450 3A4 (Homo sapiens, UniProt P08684); assay: Time-dependent inhibition of CYP3A4 in human liver microsomes at 10 uM using midazolam or testosterone as substrate preincubated up to 30 mins followed by NADPH generating system addition and measured after 10 mins; assay type: ADME; summary of the method: as §5
CYP2C19 = CYP2C19 (Homo sapiens, UniProt P33261); assay: Reversible inhibition of CYP2C19 in human liver microsomes at 10 uM using mephenytoin as substrate preincubated for 5 mins followed by NADPH generating system addition and measured after 20 mins relative to control; assay type: ADME; details: probe mephenytoin; summary of the method: as §4
[7] = AUC (0 to t) in ICR mouse at 10 mg/kg, po administered via gavage measured after 0.25 to 24 hrs by UPLC/MS analysis; assay type: ADME, organism-based; design: time 0.25-24 hr, dose 10 mg/kg, route oral; details: in vivo
Summary of the method: (§6)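 Male ICR mice were dosed orally in 1% DMSO/0.5% HPMC vehicle. Plasma (and brain, where stated) concentrations gave Tmax, Cmax, T1/2, AUC0-t and AUC0-inf.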

[8] = target: T1, Bromodomain-containing protein 4; assay: Displacement of 5-FITC labelled (+)-JQ1 from His6-tagged human BRD4 bromodomain 1 expressed in Escherichia coli BL21(DE3) )-codon plus-RIL cells incubated for 4 hrs in dark condition by fluorescence anisotropy binding assay
[9] = target: Bromodomain-containing protein 2 (Homo sapiens) (UniProt P25440); assay: Inhibition of BRD2 bromodomain 2 (unknown origin); summary of the method: as §1
[10] = Half life in mouse liver microsomes at 1 uM preincubated for 5 mins followed by NADPH addition and measured after 5 to 30 mins by LC/MS/MS analysis; assay type: ADME, Microsome; details: mouse liver microsomes
[11] = Tmax in ICR mouse at 10 mg/kg, po administered via gavage measured after 0.25 to 24 hrs by UPLC/MS analysis; assay type: ADME, organism-based; details: in vivo
Summary of the method: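 Male ICR mice dosed orally (3, 10 or 100 mg/kg, per line) in 1% DMSO/0.5% HPMC vehicle; plasma drug levels measured.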

Cytochrome P450 2D6 = Cytochrome P450 2D6 (Homo sapiens, UniProt P10635); assay: Time-dependent inhibition of CYP2D6 in human liver microsomes at 10 uM using dextromethorphan as substrate preincubated up to 30 mins followed by NADPH generating system addition and measured after 10 mins; assay type: ADME; summary of the method: as §5
[12] = AUC (0 to infinity) in ICR mouse at 10 mg/kg, po administered via gavage measured after 0.25 to 24 hrs by UPLC/MS analysis; assay type: ADME, organism-based; design: dose 10 mg/kg, route oral, time infinity; details: in vivo; summary of the method: as §6
Cytochrome P450 2C9 = Cytochrome P450 2C9 (Homo sapiens, UniProt P11712); assay: Time-dependent inhibition of CYP2C9 in human liver microsomes at 10 uM using diclofenac as substrate preincubated up to 30 mins followed by NADPH generating system addition and measured after 10 mins; assay type: ADME; summary of the method: as §5
[13] = target: T1, Bromodomain-containing protein 4; assay: Inhibition of BRD4 bromodomain 1 (unknown origin)
Summary of the method: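 BRD4 BD1 (His6-tagged, E. coli BL21(DE3)-expressed, Ni-NTA purified) at 10 nM with 5 nM FITC-labelled (+)-JQ1 tracer; 50 mM HEPES pH 7.4, 150 mM NaCl, 0.5 mM CHAPS, DMSO 2‰ final; graded inhibitor; 4 h dark equilibration at room temperature; fluorescence anisotropy read (ex 485/em 530 nm). IC50 from two independent experiments in duplicate, mean ± SEM.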

Cytochrome P450 2C19 = Cytochrome P450 2C19 (Homo sapiens, UniProt P33261); assay: Time-dependent inhibition of CYP2C19 in human liver microsomes at 10 uM using mephenytoin as substrate preincubated up to 30 mins followed by NADPH generating system addition and measured after 10 mins; assay type: ADME; summary of the method: as §5
CYP2D6 = CYP2D6 (Homo sapiens, UniProt P10635); assay: Reversible inhibition of CYP2D6 in human liver microsomes at 10 uM using dextromethorphan as substrate preincubated for 5 mins followed by NADPH generating system addition and measured after 20 mins relative to control; assay type: ADME; details: probe dextromethorphan; summary of the method: as §4
[14] = Intrinsic clearance in human liver microsomes at 1 uM preincubated for 5 mins followed by NADPH addition and measured after 5 to 30 mins by LC/MS/MS analysis; assay type: ADME, Microsome; details: read-out: CLH; summary of the method: as §3
MM1.S = assay: Antiproliferative activity against human MM1S cells after 72 hrs by CCK8 or SRB assay; assay type: functional, cell-based
Summary of the method: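 IC50 against MM.1S cell proliferation was taken as the mean of three independent experiments, each run in triplicate, reported with SEM.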

CYP2C9 = CYP2C9 (Homo sapiens, UniProt P11712); assay: Reversible inhibition of CYP2C9 in human liver microsomes at 10 uM using diclofenac as substrate preincubated for 5 mins followed by NADPH generating system addition and measured after 20 mins relative to control; assay type: ADME; details: probe diclofenac; summary of the method: as §4
[15] = target: Bromodomain-containing protein 2 (Homo sapiens) (UniProt P25440); assay: Inhibition of BRD2 bromodomain 1 (unknown origin)
[16] = Metabolic stability in human liver microsomes at 1 uM preincubated for 5 mins followed by NADPH addition and measured after 5 to 30 mins by LC/MS/MS analysis; assay type: ADME, Microsome; summary of the method: as §3
[17] = Metabolic stability in mouse liver microsomes at 1 uM preincubated for 5 mins followed by NADPH addition and measured after 5 to 30 mins by LC/MS/MS analysis; assay type: ADME, Microsome; summary of the method: as §3

Cytochrome P450 2C19, sequence (P33261 whole entry): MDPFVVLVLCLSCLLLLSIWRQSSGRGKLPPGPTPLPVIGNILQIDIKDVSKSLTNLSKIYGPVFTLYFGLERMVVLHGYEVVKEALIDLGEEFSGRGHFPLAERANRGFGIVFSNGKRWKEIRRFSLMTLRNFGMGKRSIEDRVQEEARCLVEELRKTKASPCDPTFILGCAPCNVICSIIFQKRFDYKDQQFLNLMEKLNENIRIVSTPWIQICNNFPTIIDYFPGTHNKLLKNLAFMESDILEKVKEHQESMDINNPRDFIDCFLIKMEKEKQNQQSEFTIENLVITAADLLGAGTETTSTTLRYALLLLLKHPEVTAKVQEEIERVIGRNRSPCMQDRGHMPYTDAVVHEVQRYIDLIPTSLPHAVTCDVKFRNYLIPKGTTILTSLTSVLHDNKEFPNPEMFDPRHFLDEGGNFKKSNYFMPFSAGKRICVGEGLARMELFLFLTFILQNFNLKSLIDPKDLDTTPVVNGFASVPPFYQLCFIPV
Cytochrome P450 2C9, sequence (P11712 whole entry): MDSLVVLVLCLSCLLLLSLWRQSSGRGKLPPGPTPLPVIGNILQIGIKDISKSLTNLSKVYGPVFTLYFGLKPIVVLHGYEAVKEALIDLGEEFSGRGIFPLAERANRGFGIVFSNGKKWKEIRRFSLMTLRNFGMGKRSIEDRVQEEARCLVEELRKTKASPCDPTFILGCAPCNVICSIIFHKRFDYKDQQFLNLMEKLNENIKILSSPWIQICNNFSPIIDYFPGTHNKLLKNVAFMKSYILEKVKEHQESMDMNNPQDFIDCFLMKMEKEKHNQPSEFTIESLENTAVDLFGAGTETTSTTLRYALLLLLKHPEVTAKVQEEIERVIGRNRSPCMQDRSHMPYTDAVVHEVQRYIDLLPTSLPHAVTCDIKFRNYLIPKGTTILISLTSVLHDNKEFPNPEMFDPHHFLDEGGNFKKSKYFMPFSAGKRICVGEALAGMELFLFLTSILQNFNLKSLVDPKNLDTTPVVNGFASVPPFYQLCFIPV
Cytochrome P450 3A4, sequence (P08684 whole entry): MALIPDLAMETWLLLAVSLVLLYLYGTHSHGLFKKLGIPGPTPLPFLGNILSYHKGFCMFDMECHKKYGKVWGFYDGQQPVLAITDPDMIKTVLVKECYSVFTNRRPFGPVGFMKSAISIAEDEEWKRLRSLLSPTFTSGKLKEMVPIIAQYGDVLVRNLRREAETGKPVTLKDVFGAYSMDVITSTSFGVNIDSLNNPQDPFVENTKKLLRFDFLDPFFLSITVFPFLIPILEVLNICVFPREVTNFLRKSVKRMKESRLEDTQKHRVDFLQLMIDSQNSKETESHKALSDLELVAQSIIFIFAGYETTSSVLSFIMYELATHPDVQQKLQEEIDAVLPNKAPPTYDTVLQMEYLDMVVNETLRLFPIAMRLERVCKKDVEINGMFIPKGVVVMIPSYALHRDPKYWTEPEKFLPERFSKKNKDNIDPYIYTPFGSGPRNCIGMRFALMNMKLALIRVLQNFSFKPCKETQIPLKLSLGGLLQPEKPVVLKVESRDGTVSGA
Cytochrome P450 2D6, sequence (P10635 whole entry): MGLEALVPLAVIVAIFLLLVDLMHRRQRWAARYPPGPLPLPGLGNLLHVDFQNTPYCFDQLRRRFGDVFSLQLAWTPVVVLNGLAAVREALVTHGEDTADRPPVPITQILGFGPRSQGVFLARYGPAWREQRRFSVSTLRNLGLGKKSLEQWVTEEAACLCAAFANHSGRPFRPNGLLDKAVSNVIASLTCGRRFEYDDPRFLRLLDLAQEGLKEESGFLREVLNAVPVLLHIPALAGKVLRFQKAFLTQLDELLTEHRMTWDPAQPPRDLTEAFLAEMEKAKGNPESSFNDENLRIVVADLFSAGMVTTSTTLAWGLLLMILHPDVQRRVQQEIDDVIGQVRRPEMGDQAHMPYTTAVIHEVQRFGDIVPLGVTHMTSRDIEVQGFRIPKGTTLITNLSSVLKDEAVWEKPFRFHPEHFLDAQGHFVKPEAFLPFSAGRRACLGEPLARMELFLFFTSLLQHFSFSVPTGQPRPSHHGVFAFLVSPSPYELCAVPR
Bromodomain-containing protein 2 (Homo sapiens), sequence (P25440 whole entry, looked up): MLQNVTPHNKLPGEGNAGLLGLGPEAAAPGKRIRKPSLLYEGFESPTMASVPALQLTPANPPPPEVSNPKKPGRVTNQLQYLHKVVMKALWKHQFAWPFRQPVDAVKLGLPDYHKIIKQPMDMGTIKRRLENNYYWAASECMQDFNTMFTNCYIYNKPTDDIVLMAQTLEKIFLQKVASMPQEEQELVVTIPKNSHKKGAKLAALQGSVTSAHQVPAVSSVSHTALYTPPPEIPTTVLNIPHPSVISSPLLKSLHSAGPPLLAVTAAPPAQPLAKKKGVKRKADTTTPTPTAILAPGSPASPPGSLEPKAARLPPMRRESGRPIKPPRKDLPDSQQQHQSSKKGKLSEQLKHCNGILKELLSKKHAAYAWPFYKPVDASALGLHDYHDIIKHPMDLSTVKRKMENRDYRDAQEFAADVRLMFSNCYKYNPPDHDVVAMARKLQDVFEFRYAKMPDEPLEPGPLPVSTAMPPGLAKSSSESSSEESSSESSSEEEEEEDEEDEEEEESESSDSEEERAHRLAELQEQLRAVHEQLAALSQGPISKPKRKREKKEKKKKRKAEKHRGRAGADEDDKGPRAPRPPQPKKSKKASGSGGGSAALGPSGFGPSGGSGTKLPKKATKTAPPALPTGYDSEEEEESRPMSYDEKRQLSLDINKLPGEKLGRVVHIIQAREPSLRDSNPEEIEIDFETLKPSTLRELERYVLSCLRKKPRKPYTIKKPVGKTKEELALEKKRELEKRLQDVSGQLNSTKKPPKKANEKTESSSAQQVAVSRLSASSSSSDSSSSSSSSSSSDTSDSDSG
CYP2C19, sequence (P33261 whole entry): as the sequence (P33261 whole entry) above
CYP2C9, sequence (P11712 whole entry): as the sequence (P11712 whole entry) above
CYP3A4, sequence (P08684 whole entry): as the sequence (P08684 whole entry) above
CYP2D6, sequence (P10635 whole entry): as the sequence (P10635 whole entry) above

| SMILES | half-life [2] [min] | Cmax [6] [ng/mL] | TDI (Cytochrome P450 1A2) | TDI (Cytochrome P450 3A4) | AUC(0-t) [7] [ng·h/mL] | IC50 [8] [nM] | Tmax [11] [min] | TDI (Cytochrome P450 2D6) | AUC(0-inf) [12] [ng·h/mL] | TDI (Cytochrome P450 2C9) | TDI (Cytochrome P450 2C19) | IC50 (MM1.S) [nM] | other results |
| --- | --- | --- | --- | --- | --- | --- | --- | --- | --- | --- | --- | --- | --- |
| Cc1ccc(-n2nc(C(=O)N3CCN(C)CC3)nc2-c2ccc3c(c2)N(C2CCCC2)[C@H](C)C(=O)N3C)cc1 | 36 | 42900 | 51 ×10⁻⁴ /min | 55 ×10⁻⁴ /min | 58100 | 5.4 | 18 | Not Active | 58100 | 74 ×10⁻⁴ /min | 141 ×10⁻⁴ /min | 26.1 | inhibition [1]: inactive; half-life at 1 µM [3]: 23 min; microsomal CLint at 1 µM [4]: 34 µL/min/mg; inhibition at 20 min, 10 µM (CYP3A4): 31%; inhibition [5]: Active; inhibition at 20 min, 10 µM (CYP2C19): 19%; inhibition [9]: Active; half-life at 1 µM [10]: 41 min; inhibition [13]: Active; inhibition at 20 min, 10 µM (CYP2D6): 3%; microsomal CLint at 1 µM [14]: 61 µL/min/mg; inhibition at 20 min, 10 µM (CYP2C9): 30%; inhibition activity call (active/inactive) [15]: Active |
| Cc1ccc(-n2cnnc2-c2ccc3c(c2)N(C2CC2)C(C)C(=O)N3C)cc1 (centres undefined) | 90 | 163 | Not Active | Not Active | 161 | 8.6 | 18 | Not Active | 164 | Not Active | Not Active | 6.7 | Stability [16]: Stable; Stability [17]: Stable |
